TNF necrop inh – inhibitors of TNF-alpha triggered necroptosis, primary screen, cell-based, Jurkat FADD-/-, single concentration | Jurkat FADD-/- TNF necroptosis rescue, ATP luminescence, 24 h; 0 = TNF only, 100 = no-TNF cells | activation (protection from cell death), % at 10 µM | 220,000 compounds, 0.068% hits | AID 463075, 2010;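 active = activation, meaning protection from cell death, of at least 50% relative to plate controls; inactive = activation below 50%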;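 note: necroptosis triggered by 40 ng/mL TNF-alpha added together with compound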
Pf gamet viab – late stage P. falciparum gametocyte viability inhibitors, primary screen, ATP luminescence, HTS; inhibition, % at 10.9 µM; AID 743093, 2013; 150,000 compounds, 0.065% hits; P. falciparum stage V gametocytes, 24 h;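 active = inhibition above the mean plus 3 SD of compounds within the control limits, set per campaign, cut at about 38% in these data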;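 note: 0% = DMSO wells and 100% = medium only without gametocytes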
Wee1 stabilizer – Wee1 degradation inhibitors, primary screen, cell-based, HeLa, Wee1K328M-luciferase, luminescence; Wee1-like protein kinase (Homo sapiens), P30291; HeLa Luc-Wee1K328M stability; 100% = proteasome inhibitor MG132 effect; reporter increase, % at 5 µM; 220,000 compounds, 1.2% hits;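 active = activation above the mean of all tested compounds plus 3 SD, set per screening run, cut at about 8.8% in these data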;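 note: cells exposed to compound for 20 h before luminescence read; 0% = DMSO alone and 100% = MG132 at 30 µM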
Target sequence (P30291 whole entry K328M): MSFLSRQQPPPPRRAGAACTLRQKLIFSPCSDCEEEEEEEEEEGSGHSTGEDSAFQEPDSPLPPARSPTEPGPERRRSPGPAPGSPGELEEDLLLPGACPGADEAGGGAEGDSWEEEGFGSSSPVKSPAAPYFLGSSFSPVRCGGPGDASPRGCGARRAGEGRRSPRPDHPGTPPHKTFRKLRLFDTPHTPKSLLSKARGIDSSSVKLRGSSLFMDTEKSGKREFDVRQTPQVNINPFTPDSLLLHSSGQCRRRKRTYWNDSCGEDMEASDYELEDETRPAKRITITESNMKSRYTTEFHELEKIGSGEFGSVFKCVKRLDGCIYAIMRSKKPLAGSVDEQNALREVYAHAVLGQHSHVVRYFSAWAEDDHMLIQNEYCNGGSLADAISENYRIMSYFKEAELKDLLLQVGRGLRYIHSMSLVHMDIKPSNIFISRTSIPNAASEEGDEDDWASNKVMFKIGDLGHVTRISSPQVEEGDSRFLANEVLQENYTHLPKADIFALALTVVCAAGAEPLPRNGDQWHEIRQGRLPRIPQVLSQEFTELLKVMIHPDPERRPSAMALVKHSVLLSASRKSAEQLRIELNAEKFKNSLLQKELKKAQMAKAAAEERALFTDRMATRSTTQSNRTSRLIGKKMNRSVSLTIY
RBBP9 inhibitor – human RBBP9 inhibitors, primary screen, biochemical, fluorescence polarization, FP-Rh probe, HTS. Serine hydrolase RBBP9 (Homo sapiens), O75884. recombinant RBBP9. inhibition, % at 7.94 µM. 220,000 compounds, 0.2% hits. AID 1515, 2009;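 active = inhibition above the campaign mean of all tested compounds plus 3 SD, cut at about 14% in these data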;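 note: plate controls were DMSO wells with RBBP9 for no effect and wells lacking RBBP9 protein for full effect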
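Measured by – fluorescence polarization · Test system – RBBP9 protein · Input – 2.5 µM RBBP9 dispensing solution, before mixing · Measure – percent inhibition from mP, scaled between DMSO and no-protein wells · Benchmarks – DMSO-treated enzyme wells and wells lacking RBBP9 · Times – preincubation 30 min plus labeling 45 min at 25 °C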
Calpain2 inh – inhibitors of pig calpain II, primary screen, biochemical, fluorogenic peptide substrate, 1536-well. purified calpain II, 30 min. inhibition, % at 16 µM. 220,000 compounds, 0.37% hits. AID 1236, 2008;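 active = inhibition above about 50%, limit read from the data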
zVAD death inh – inhibitors of zVAD-triggered necroptosis, primary screen, L929 cells. L929 zVAD necroptosis rescue, ATP luminescence, 24 h; with zVAD 60 µM. viability rescue, % at 10 µM. 220,000 compounds, 0.38% hits. AID 1377, 2008;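 active = activation, scaled between plate controls, above about 75%, limit read from the data; inactive = activation under that limit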;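 note: 0% = zVAD with DMSO and 100% = DMSO alone without zVAD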
Wee1 stab conf – Wee1 degradation inhibitors, confirmation, cell-based, HeLa, Wee1K328M-luciferase, luminescence, triplicate | shares compounds with Wee1 stabilizer | HeLa Luc-Wee1K328M degradation; vehicle 0%, proteasome-blocked wells 100% | activation, % at 5 µM | 1,100 compounds, 4% hits; in the data active = activation above about 8.9%
An asterisk follows results filed as active; · = no result shown. This is a sample that favours compounds with a hit; in the whole collection about 2.1% have one here.

SMILES | TNF necrop inh | Pf gamet viab | Wee1 stabilizer | RBBP9 inhibitor | Calpain2 inh | zVAD death inh | Wee1 stab conf
CCOC(=O)CNC(=O)N1CCCC(C(=O)c2ccccc2SC)C1 (stereo not drawn) | -0.2 | -3.4 | 0.5 | -8.1 | 4.0 | 0.0 | ·
Cc1c(O)ccc2c(O)c(NC(=O)c3ccc4c(c3)CCC(C)(C)O4)c(=O)oc12 | -0.1 | · | 11.6* | -4.7 | 13.0 | 0.4 | -1.3
COc1cccc(C2=CC(c3cccc(OC)c3OC)n3nnnc3N2)c1 (stereo not drawn) | -11.9 | · | 11.4* | -7.7 | 23.0 | 0.9 | 11.8*
CCN(CC)S(=O)(=O)c1ccc2nc(NC(=O)c3cccs3)sc2c1 | 0.0 | -16.4 | 0.4 | -2.3 | -5.7 | -0.1 | ·
O=C(Nc1nc2ccccc2[nH]1)c1cccs1 | 8.0 | · | 12.3* | 2.1 | -3.1 | 9.2 | -1.4
COc1ccc(C2C3C=CCC(c4cccc(-c5ccc(C)cc5)c4)C3C(=O)N2Cc2ccccc2)cc1Cl (stereo not drawn) | -2.9 | -6.4 | · | · | -56.6 | 0.8 | ·
CCC(CC)C(=O)Nc1cccc(C(=O)Nc2nccs2)c1 | 3.3 | -26.4 | 0.2 | -7.5 | -36.0 | 66.9 | ·
CN(C)C(=S)N=Nc1[nH]c2ccccc2c1O | -13.3 | 14.6 | 11.0* | -4.2 | 27.9 | 3.0 | -0.8
CC1CCCCN1C(=O)COc1ccc2ccc(=O)oc2c1 (stereo not drawn) | 0.7 | -4.6 | -0.2 | 0.8 | -25.2 | -0.1 | ·
C/C(=N\NC(=O)Cn1nnc2ccccc21)c1ccco1 | -0.2 | 2.5 | 1.1 | -5.7 | 24.6 | 0.0 | ·
Cc1noc(C)c1COc1ccc(CC(=O)NC2CCCCCC2)cc1 | 1.6 | -6.3 | -2.7 | 0.9 | -104.8 | 23.0 | ·
Cc1ccccc1-n1c2nc(=O)n(C)c(=O)c-2cc2ccccc21 | 4.1 | -10.3 | 14.4* | 1.6 | -328.4 | 0.5 | 1.0
CCOC(=O)CN(C(=O)COc1ccc2c(C)cc(=O)oc2c1)c1ccc(OCC)cc1 | 1.3 | 6.2 | 13.0* | 4.5 | -14.4 | -0.7 | 1.1
O=C(CCc1nc2ccccc2s1)OCc1ccccc1F | 1.7 | 14.1 | 1.8 | -4.2 | 18.7 | -0.1 | ·
COc1ccc(N2CCN(C(=O)CCN3C(=S)NC(C)(C)CC3C)CC2)cc1 (stereo not drawn) | -0.2 | · | 11.0* | -9.0 | -9.6 | 1.4 | 3.4
CCC(=O)Nc1ccc(C(=O)Nc2cccnc2)cc1 | -1.3 | · | -1.2 | -1.2 | -22.2 | 0.2 | ·
O=C(Nc1cc(S(=O)(=O)N2CCCC2)ccc1OCC(F)(F)F)c1ccccc1F | 2.3 | 6.0 | 13.1* | -8.6 | -16.4 | · | 3.0
CS(=O)(=O)N1CCc2cc(C(=O)NC3CC3)ccc21 | 0.3 | · | 14.1* | -5.0 | -2.8 | 2.4 | 3.3
CC(C)CNC(=S)NNC(=O)CC(C)O (stereo not drawn) | 0.0 | 13.3 | 11.1* | 3.0 | -22.0 | 0.9 | 1.3
COc1ccc(NC(=O)c2ccc(Cl)c(NC(=O)c3ccncc3)c2)cc1 | 3.2 | · | 12.4* | -7.4 | 23.6 | 0.2 | -3.2
Cc1ccc(C)c(S(=O)(=O)N2CCN(CC(=O)Nc3sccc3C#N)CC2)c1 | 3.4 | · | 14.2* | -0.8 | -34.0 | -0.1 | 1.7
CN(C)C(=S)NC(=O)C12CC3(C)CC(C)(CC(C)(C3)C1)C2 | 0.6 | 4.0 | 10.9* | -3.6 | -5.6 | 0.2 | -1.4
O=C(CCCSc1nc2ccccc2[nH]1)NCc1ccc(Cl)cc1 | 2.3 | 9.5 | 3.4 | -15.2 | 12.8 | -0.2 | ·
CC1CCCN(CC(O)COC(c2ccccc2)c2ccccc2)C1 (stereo not drawn) | 1.4 | · | 12.2* | -6.1 | 21.3 | -0.7 | -1.1
COC(=O)c1sccc1NC(=O)C1CC1 | 0.4 | 12.1 | 0.8 | 0.8 | -19.6 | 0.4 | ·
SMILES | TNF necrop inh | Pf gamet viab | Wee1 stabilizer | RBBP9 inhibitor | Calpain2 inh | zVAD death inh | Wee1 stab conf
COc1cc(OC)cc(C(=O)N[C@H](C(=O)Nc2cc(C)cc(C)c2)C(C)C)c1 | 1.4 | -25.2 | -2.6 | -3.0 | -15.1 | 1.9 | ·
COc1ccccc1NC(=O)Nc1nn(C)c2cccc(OC)c12 | 0.3 | -14.8 | -1.7 | -5.3 | -1.4 | 6.1 | ·
COC(=O)c1ccc(CO/N=C(\NC(C)=O)c2nonc2NC(C)=O)cc1 | 1.6 | 3.4 | 1.5 | 1.9 | 10.8 | 1.1 | ·
CN(C)NC(=O)c1ccsc1NC(=O)c1ccc(S(=O)(=O)N(C)C)cc1 | 1.9 | · | 0.9 | 2.1 | 22.4 | 1.8 | ·
NCCCN1CCOCC1 | 2.0 | 32.2 | 0.1 | -4.2 | -9.7 | 1.2 | ·
O=C1NC(=O)c2cc(NC(=O)C3CCCO3)ccc21 (stereo not drawn) | -1.2 | -6.0 | 15.6* | -6.9 | -382.1 | -0.7 | 1.8
CCOc1ccc2nnnn2n1 | -0.4 | -4.3 | -2.7 | 9.2 | 7.5 | 0.9 | ·
c1ccc2c(-c3c[nH]c4ccccc34)c3ccccc3nc2c1 | -14.8 | 0.2 | 12.2* | -4.2 | -11.7 | 0.6 | 1.2
O=C(c1ccco1)N1N=C(c2ccc(Br)cc2)CC1(O)C(F)(F)F (stereo not drawn) | -0.4 | -0.9 | -2.4 | -13.3 | 32.4 | -0.1 | ·
O=[n+]1cc(-c2ccc(Cl)cc2)n([O-])c2c1CCC2 | 0.2 | -22.8 | 7.5 | -0.9 | -6.4 | 0.1 | ·
Nc1nc(-c2cccnc2)nn1C(=O)COc1ccccc1 | -1.5 | · | 1.9 | -3.7 | -13.4 | 0.9 | ·
C1=C(c2cc3ccccc3cn2)CCCC1 | · | -11.4 | · | · | · | · | ·
Cc1ccc(S(=O)(=O)N2CCCCC2)cc1C(=O)Nc1cccnc1 | 2.9 | -11.1 | 18.2* | 5.8 | 7.0 | 1.3 | 1.9
COc1ccc(C(=O)Nc2cccc(C)c2)cc1 | -2.7 | -3.3 | 11.9* | -4.2 | -1.7 | -0.5 | 0.1
CCc1ccc(OC2=NS(=O)(=O)c3ccccc32)cc1 | -0.3 | · | -1.5 | -10.0 | -2.4 | -0.6 | ·
COc1cccc(Nc2ccccc2C(=O)O)c1 | -0.2 | 5.9 | 1.7 | -5.8 | 8.1 | 0.2 | ·
O=C(Nc1ccc2sccc2c1)c1cccc(N2C(=O)CCC2=O)c1 | 0.4 | -3.4 | 14.6* | -1.9 | -8.1 | 6.8 | 4.5
O=C(/C=C/c1cccc(OCc2ccccc2)c1)c1cccnc1 | 2.9 | -12.0 | -2.9 | -6.4 | -16.6 | 1.4 | ·
CC(=O)OCC(=O)c1ccc2ccn(C(C)=O)c2c1 | -1.1 | -2.2 | 14.3* | 0.6 | -126.1 | -0.2 | -0.2
Cc1cc(Br)ccc1SCC(=O)OC/C(O)=C(\C#N)c1nc2ccccc2[nH]1 | 10.9 | -13.7 | 0.2 | 3.5 | -11.3 | 26.5 | ·

Source: PubChem (several laboratories)
